What was measured:
[1] = tested on: SK-OV-3; experiment: Cytotoxic activity against SKOV-3 human ovarian tumor cell line, using sulforhodamine B (SRB) assay.; assay type: functional, cell-based
Method in brief: (§1)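 In vitro sulforhodamine B (SRB) staining assay on human tumor cell lines. Values are reported as IC50 for cytotoxicity.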

[2] = tested on: A549; experiment: Cytotoxic activity against A 549 human lung tumor cell line, using sulforhodamine B (SRB) assay.; assay type: functional, cell-based; method in brief: as §1
[3] = tested on: HCT-15; experiment: Cytotoxic activity against HCT 15 human colon tumor cell line, using sulforhodamine B (SRB) assay.; assay type: functional, cell-based; method in brief: as §1
[4] = tested on: SK-MEL-2; experiment: Cytotoxic activity against SK-MEL-2 human melanoma cell line, using sulforhodamine B (SRB) assay.; assay type: functional, cell-based; method in brief: as §1
[5] = target: T1, DNA topoisomerase 1 (Homo sapiens) (UniProt P11387); experiment: Inhibitory activity against Topoisomerase I in supercoiled DNA unwinding assay method; Weak activity
T1 sequence (whole entry): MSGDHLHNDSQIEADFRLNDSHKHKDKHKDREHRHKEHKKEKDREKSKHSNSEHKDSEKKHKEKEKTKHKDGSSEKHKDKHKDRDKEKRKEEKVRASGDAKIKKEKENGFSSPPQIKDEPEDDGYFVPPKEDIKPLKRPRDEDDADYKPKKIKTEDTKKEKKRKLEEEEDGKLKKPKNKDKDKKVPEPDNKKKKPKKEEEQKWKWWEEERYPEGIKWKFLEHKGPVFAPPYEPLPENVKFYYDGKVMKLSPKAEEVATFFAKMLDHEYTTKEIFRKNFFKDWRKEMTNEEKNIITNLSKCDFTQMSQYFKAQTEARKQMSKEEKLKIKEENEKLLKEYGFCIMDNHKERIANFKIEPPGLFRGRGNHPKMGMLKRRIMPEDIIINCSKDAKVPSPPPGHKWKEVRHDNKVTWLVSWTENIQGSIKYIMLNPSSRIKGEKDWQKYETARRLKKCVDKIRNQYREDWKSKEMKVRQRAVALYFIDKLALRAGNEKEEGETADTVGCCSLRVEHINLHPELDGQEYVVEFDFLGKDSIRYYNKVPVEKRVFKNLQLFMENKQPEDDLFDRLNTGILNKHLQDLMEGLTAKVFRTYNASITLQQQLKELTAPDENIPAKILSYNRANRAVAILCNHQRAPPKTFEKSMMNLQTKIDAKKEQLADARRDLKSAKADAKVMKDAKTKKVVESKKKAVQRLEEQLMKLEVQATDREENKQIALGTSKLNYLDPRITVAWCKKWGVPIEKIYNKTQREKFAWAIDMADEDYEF

[6] = tested on: OCI-AML2; experiment: Cytotoxic activity against DX-100: doxorubicin (100 ng/mL) resistant AML-2 cell line was determined; assay type: functional
[7] = tested on: OCI-AML2; experiment: Cytotoxic activity against D100 daunorubicin (100 nM) resistant AML-2 cell line was determined; assay type: functional
[8] = tested on: OCI-AML2; experiment: Cytotoxic activity against wild type AML-2 leukemia cell line was determined; assay type: functional
[9] = target: T1, DNA topoisomerase 1 (Homo sapiens); experiment: Inhibitory activity against Topoisomerase I was determined by the supercoiled DNA unwinding assay method; Greater activity than Camptothecin

Structure (SMILES)	IC50 [1] [µM]	IC50 [2] [µM]	IC50 [3] [µM]	IC50 [4] [µM]	Activity [5]	Cytotoxicity [6] [µg/mL]	Activity [7] [µg/mL]	Cytotoxicity [8] [µg/mL]	Cytotoxicity [7] [µg/mL]	Activity [9]
Cc1ccc2c(NCc3ccccc3)nc(-c3ccccc3)cc2c1	156	122	64.2	94.4						
Cc1cccc(-c2cc3ccccc3c(NCc3ccccc3)n2)c1	168	103	108	85	Weak activity					
Cc1ccc2c(N)nc(-c3ccccc3C)cc2c1.Cl	0.21	0.17	0.17	0.14		0.0056	0.0027	0.0078		
CCN1CCN(c2nc(-c3ccccc3C)cc3cc(C)ccc23)CC1	62	21	8.65	12.8						
Cc1ccc(-c2cc3ccccc3c(N3CCCN(C)CC3)n2)cc1	9.34	1.22	7.84	6.18						
Nc1nc(-c2ccccc2)cc2ccccc12	2.03	2.73	1.87	1.48						
CN1CCN(c2nc(-c3ccccc3)cc3ccccc23)CC1	13.7	13.6	13.9	14.5						
COc1cccc2c1C(=O)c1c(O)c3c(c(O)c1C2=O)C[C@@](O)(C(=O)CO)C[C@@H]3O[C@H]1C[C@H](N)[C@H](O)[C@H](C)O1 [DOXORUBICIN]	1.17		1.67	4.78		3.2		0.01	1.93	
CCN1CCN(c2nc(-c3ccccc3Cl)cc3cc(C)ccc23)CC1	195	13.4	5.58	5.58						Greater activity than Camptothecin
Cc1ccc2c(NCCN)nc(-c3ccccc3Cl)cc2c1	> 300	> 300	> 300	> 300	Weak activity					
COc1cccc2c1C(=O)c1c(O)c3c(c(O)c1C2=O)C[C@@](O)(C(C)=O)C[C@@H]3O[C@H]1C[C@H](N)[C@H](O)[C@H](C)O1 [DAUNORUBICIN]						0.43		0.001	0.52	
CN1CCCN(c2nc(-c3cccc4ccccc34)cc3ccccc23)CC1	3.64	0.52	1.93	1.98	Weak activity					
CCN1CCN(c2nc(-c3ccccc3)cc3cc(C)ccc23)CC1	41.8	18.2	2.42	11.9						
Cc1ccc2c(NCCN)nc(-c3ccccc3C)cc2c1	> 300	> 300	> 300	> 300	Weak activity					
c1ccc(CNc2nc(-c3ccccc3)cc3ccccc23)cc1	102	177	87.4	83	Weak activity					
Cc1ccc(-c2cc3cc(C)ccc3c(NCCN)n2)cc1	> 300	> 300	> 300	> 300						Greater activity than Camptothecin
Cc1cccc(-c2cc3ccccc3c(N3CCCN(C)CC3)n2)c1	8.22	8.57	9.2	8.85	Weak activity					
N[C@H]1CC[C@H](Nc2nc(-c3ccccc3)cc3ccccc23)CC1	4.36	7.95	7.24	7.7						
CN1CCCN(c2nc(-c3ccc(Br)cc3)cc3ccccc23)CC1	3.85	6.04	5.26	4.12						
Cc1ccccc1-c1cc2ccccc2c(N)n1	1.81	3.14	1.92	2.11						
CC(=O)N[C@H]1CC[C@H](Nc2nc(-c3ccccc3)cc3ccccc23)CC1	186	145	253	183	Weak activity					
CN1CCCN(c2nc(-c3ccc(Cl)cc3)cc3ccccc23)CC1	20	11.8	9.78	8.55						
Cc1ccccc1-c1cc2ccccc2c(N[C@H]2CC[C@H](N)CC2)n1	9.17	10.2	7.65	6.45	Weak activity					
Cc1ccc2c(NCCN)nc(-c3ccccc3)cc2c1	> 300	> 300	> 300	> 300						Greater activity than Camptothecin
Cc1ccc2c(N3CCCN(C)CC3)nc(-c3ccccc3C)cc2c1	0.7	0.44	1.2	0.99						
Cc1ccc(-c2cc3ccccc3c(NCc3ccccc3)n2)cc1	193	168	171	133						
CCN1CCN(c2nc(-c3ccc(C)cc3)cc3cc(C)ccc23)CC1	63.4	26.9	8.07	14.4	Weak activity					
CCN1CCN(c2nc(-c3ccccc3)cc3ccccc23)CC1	68.9	55.4	7.22	95.7	Weak activity					
Cc1cccc(-c2cc3cc(C)ccc3c(NCc3ccccc3)n2)c1	146	171	111	88.7	Weak activity					
CN1CCCN(c2nc(-c3ccccc3)cc3ccccc23)CC1	17	10.8	11.1	8.38						Greater activity than Camptothecin
